Measurements as given in ChEMBL document CHEMBL4229550, “An antimycobacterial pleuromutilin analogue effective against dormant bacilli” (Bioorg Med Chem, 2018).
Values after ≈ are worked out from the molar mass of the structure shown. Active and inactive are the calls of the source. No cut-off for these calls is given here.

Tests used:
[1] = test system: Mycobacterium tuberculosis; assay: Antibacterial activity against Mycobacterium tuberculosis Erdman infected in Balb/c mouse assessed as reduction in bacterial load in lungs at 2.5 mg/kg, po for 3 weeks starting from 10 days post infection measured on day 21 post infection; format: functional, Erdman = ATCC 35801
Outline: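 Female BALB/c mice, 7–8 weeks old, are aerosol-infected with Mtb Erdman. From day 10 they receive oral gavage in water for three weeks, in groups of 5. Lungs and spleens are harvested at day 21 post-infection and plated for CFU. Efficacy is the log10 reduction in lung burden versus untreated (vehicle) controls.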

[2] = Selectivity index, ratio of IC50 for African green monkey Vero cells to MIC100 for replicating Mycobacterium tuberculosis H37Rv by MABA; format: toxicity; conditions: read-out: Selectivity Index
Outline: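 Vero cells are cultured in EMEM with 10% FBS and exposed for 72 h to 0.78–200 µg/mL. Medium is switched to phenol-red-free EMEM, MTT is added, and formazan is read at 570 nm to give IC50. The selectivity index is Vero IC50 divided by the MABA MIC.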

[3] = test system: Mycobacterium tuberculosis; assay: Bactericidal activity against non-replicating Mycobacterium tuberculosis CDC1551 expressing tdTomato infected in mouse J774A.1 cells at 2 times MIC up to 72 hrs by UV-Visible spectroscopic method; format: functional, organism-based
Outline: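 J774A.1 macrophages are seeded at […] cells/well in DMEM and incubated overnight at 37 °C. They are infected with saline-washed Mtb CDC1551-tdTomato (10^6 bacteria, MOI ≈10), and extracellular bacteria are washed off with PBS. Treatment is at 2×MIC, with fluorescence emission read at 581 nm at 24, 48, 72 and 96 h. Survivors are confirmed by serial dilution and plating on 7H11.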

[4] = test system: Mycobacterium tuberculosis; assay: Antibacterial activity against replicating Mycobacterium tuberculosis H37Rv incubated for 15 days under aerobic condition by MABA; format: functional; conditions: 360 h, read-out: MIC100
Outline: (§1)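 Mtb H37Rv grown in 7H9/OADC at 37 °C with shaking to OD600 0.5. The 0.5-OD culture is exposed aerobically to serial dilutions for 15 days at 37 °C. Resazurin (0.02% stock) is then added for 4 h at 37 °C with shaking.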

[5] = test system: Vero; assay: Cytotoxicity against African green monkey Vero cells assessed as reduction in cell viability after 72 hrs by MTT assay; format: cell-based; conditions: Chlorocebus sabaeus
Outline: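 Vero cells were grown in complete EMEM with 10% FBS and exposed for 72 h to 0.78–200 µg/mL. The medium was then swapped for phenol-red-free EMEM and MTT was added. Formazan absorbance was read at 570 nm to give IC50.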

[6] = test system: Mycobacterium tuberculosis; assay: Bactericidal activity against replicating Mycobacterium tuberculosis H37Rv incubated for 15 days under aerobic condition by MABA; format: functional; conditions: 360 h; outline: as §1
[7] = test system: Streptococcus salivarius; assay: Bactericidal activity against Streptococcus salivarius ATCC 6301 incubated for 24 hrs under aerobic condition by MABA; format: functional; conditions: ATCC 6301, 24 h
[8] = test system: Streptococcus salivarius; assay: Antibacterial activity against Streptococcus salivarius […] incubated for 24 hrs under aerobic condition by MABA; format: functional; conditions: read-out: MIC100
Outline: (§2)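 Resazurin was then added from a 0.08% stock for 1 h. MIC100 was the lowest concentration where the dye stayed blue (pink means growth). Absorbance was also read at 570 and 600 nm.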

[9] = test system: Staphylococcus aureus; assay: Bactericidal activity against Staphylococcus aureus incubated for 24 hrs under aerobic condition by MABA; format: functional
[10] = test system: Staphylococcus aureus; assay: Bactericidal activity against Staphylococcus aureus BAA 44 incubated for 24 hrs under aerobic condition by MABA; format: functional; conditions: BAA 44, 24 h
[11] = test system: Escherichia coli; assay: Antibacterial activity against Escherichia coli ATCC 10798 incubated for 24 hrs under aerobic condition by MABA; format: functional; conditions: ATCC 10798, 24 h, read-out: MIC100
Outline: (§3)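 Mid-log cultures at OD 0.5 were exposed to serial dilutions under aerobic conditions at 37 °C for 24 h. Resazurin was then added from a 0.08% stock for 1 h. MIC100 was the lowest concentration where the dye stayed blue (pink means growth). Absorbance was also read at 570 and 600 nm.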

[12] = Half life in Sprague-Dawley rat liver microsomes at 500 ng/ml preincubated for 5 mins followed by NADPH addition by C-MS/MS analysis; format: ADME, microsome
[13] = test system: Mycolicibacterium smegmatis; assay: Antibacterial activity against Mycobacterium smegmatis ATCC 607 incubated for 48 hrs under aerobic condition by MABA; format: functional; conditions: ATCC 607, 48 h, read-out: MIC100
Outline: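 Mid-log culture at OD 0.5 was incubated with serial dilutions aerobically at 37 °C for 48 h. Resazurin was then added from a 0.08% stock for 1 h. MIC100 was the lowest concentration that stayed blue; absorbance was also read at 570/600 nm.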

[14] = test system: Staphylococcus aureus; assay: Bactericidal activity against Staphylococcus aureus BAA 2094 incubated for 24 hrs under aerobic condition by MABA; format: functional; conditions: BAA 2094, 24 h
[15] = test system: Klebsiella pneumoniae; assay: Bactericidal activity against Klebsiella pneumoniae ATCC 12019 incubated for 24 hrs under aerobic condition by MABA; format: functional; conditions: ATCC 12019, 24 h
[16] = test system: Enterococcus faecalis; assay: Bactericidal activity against Enterococcus faecalis ATCC 349 incubated for 24 hrs under aerobic condition by MABA; format: functional; conditions: ATCC 349, 24 h
[17] = test system: Mycolicibacterium smegmatis; assay: Antibacterial activity against Mycobacterium smegmatis; format: functional
[18] = test system: Bacillus subtilis; assay: Bactericidal activity against Bacillus subtilis ATCC 6051 incubated for 24 hrs under aerobic condition by MABA; format: functional; conditions: ATCC 6051, 24 h
[19] = test system: Enterococcus faecalis; assay: Bactericidal activity against Enterococcus faecalis ATCC 19433 incubated for 24 hrs under aerobic condition by MABA; format: functional; conditions: ATCC 19433, 24 h
[20] = test system: Staphylococcus aureus; assay: Antibacterial activity against Staphylococcus aureus ATCC 25923 incubated for 24 hrs under aerobic condition by MABA; format: functional; conditions: ATCC 25923, 24 h, read-out: MIC100; outline: as §3
[21] = test system: Enterococcus faecalis; assay: Antibacterial activity against Enterococcus faecalis ATCC 19433 incubated for 24 hrs under aerobic condition by MABA; format: functional; conditions: ATCC 19433, 24 h, read-out: MIC100; outline: as §3
[22] = test system: Streptococcus pneumoniae; assay: Bactericidal activity against Streptococcus pneumoniae ATCC 6301 incubated for 24 hrs under aerobic condition by MABA; format: functional; conditions: ATCC 6301, 24 h
[23] = test system: Clostridioides difficile; assay: Bactericidal activity against Clostridium difficile ATCC 700057 incubated for 24 hrs […] by MABA; format: functional; conditions: ATCC 700057, 24 h
[24] = test system: Staphylococcus aureus; assay: Bactericidal activity against Staphylococcus aureus ATCC 25923 incubated for 24 hrs under aerobic condition by MABA; format: functional; conditions: ATCC 25923, 24 h
[25] = test system: Escherichia coli; assay: Bactericidal activity against Escherichia coli ATCC 10798 incubated for 24 hrs under aerobic condition by MABA; format: functional; conditions: ATCC 10798, 24 h
[26] = test system: Mycolicibacterium smegmatis; assay: Bactericidal activity against Mycobacterium smegmatis ATCC 607 incubated for 48 hrs under aerobic condition by MABA; format: functional; conditions: ATCC 607, 48 h
[27] = test system: Staphylococcus aureus; assay: Antibacterial activity against Staphylococcus aureus BAA 2094 incubated for 24 hrs under aerobic condition by MABA; format: functional; conditions: BAA 2094, 24 h, read-out: MIC100; outline: as §2
[28] = test system: Staphylococcus aureus; assay: Antibacterial activity against Staphylococcus aureus BAA 1683 incubated for 24 hrs under aerobic condition by MABA; format: functional; conditions: BAA 1683, 24 h, read-out: MIC100; outline: as §3
[29] = test system: Staphylococcus aureus; assay: Antibacterial activity against Staphylococcus aureus incubated for 24 hrs under aerobic condition by MABA; format: functional; conditions: read-out: MIC100; outline: as §2
[30] = test system: Acinetobacter baumannii; assay: Bactericidal activity against Acinetobacter baumannii ATCC 19606 incubated for 24 hrs under aerobic condition by MABA; format: functional; conditions: ATCC 19606 = CIP 70.34 = JCM 6841, 24 h
[31] = test system: Klebsiella pneumoniae; assay: Antibacterial activity against Klebsiella pneumoniae ATCC 12019 incubated for 24 hrs under aerobic condition by MABA; format: functional; conditions: ATCC 12019, 24 h, read-out: MIC100; outline: as §3
[32] = test system: Escherichia coli; assay: Inhibition of protein translation/transcription in Escherichia coli S30 cell extract at 0.1 ug/ml using circular DNA with pBESTluc after 60 mins by luciferase reporter gene assay; format: functional
Outline: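 Coupled transcription/translation used E. coli S30 extract, amino acid mix and premix, with the pBESTluc template carrying firefly luciferase under the tac promoter. Compounds were added in DMSO and reactions were started with DNA. Incubation was 60 min at 37 °C, stopped on ice, and luciferase was read after adding assay substrate.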

[33] = test system: Staphylococcus aureus; assay: Antibacterial activity against Staphylococcus aureus BAA 44 incubated for 24 hrs under aerobic condition by MABA; format: functional; conditions: BAA 44, 24 h, read-out: MIC100; outline: as §3
[34] = test system: Staphylococcus aureus; assay: Bactericidal activity against Staphylococcus aureus BAA 1683 incubated for 24 hrs under aerobic condition by MABA; format: functional; conditions: BAA 1683, 24 h
[35] = test system: Bacillus subtilis; assay: Antibacterial activity against Bacillus subtilis ATCC 6051 incubated for 24 hrs under aerobic condition by MABA; format: functional; conditions: ATCC 6051, 24 h, read-out: MIC100; outline: as §3
[36] = test system: Acinetobacter baumannii; assay: Antibacterial activity against Acinetobacter baumannii ATCC 19606 incubated for 24 hrs under aerobic condition by MABA; format: functional; conditions: ATCC 19606 = CIP 70.34 = JCM 6841, 24 h, read-out: MIC100; outline: as §3
[37] = test system: Streptococcus pneumoniae; assay: Antibacterial activity against Streptococcus pneumoniae ATCC 6301 incubated for 24 hrs under aerobic condition by MABA; format: functional; conditions: ATCC 6301, 24 h, read-out: MIC100; outline: as §3
[38] = test system: Enterococcus faecalis; assay: Antibacterial activity against Enterococcus faecalis ATCC 349 incubated for 24 hrs under aerobic condition by MABA; format: functional; conditions: ATCC 349, 24 h, read-out: MIC100; outline: as §3

For `NNC(=O)c1ccncc1` [ISONIAZID], the “log(activity)” value [1] was 4.22, the selectivity ratio [2] was > 2000 and the Activity [3] was “inactive”. For the same compound, the MIC [4] was 0.04 to 0.1 µg/mL (≈ 0.292 to 0.729 µM), the IC50 [5] was > 200 µg/mL and the MBC [6] was 0.57 µg/mL (≈ 4.16 µM).

In the case of `C=C[C@]1(C)C[C@@H](OC(=O)CSC(C)(C)CNC(=O)[C@H](N)C(C)C)[C@]2(C)[C@H](C)CC[C@]3(CCC(=O)[C@H]32)[C@@H](C)[C@@H]1O` [VALNEMULIN], the selectivity ratio [2] is reported as 4.79, the MBC [7] is reported as > 25 µg/mL and the MIC [8] is reported as 0.4 µg/mL (≈ 0.708 µM). For the same compound, the MBC [9] was 0.8 µg/mL (≈ 1.42 µM), the MBC [10] was > 25 µg/mL and the MIC [11] was 12.5 µg/mL (≈ 22.1 µM). For the same compound, the t1/2 [12] was 10 min, the MIC [13] was 12.5 µg/mL (≈ 22.1 µM) and the MBC [14] was > 25 µg/mL. The MBC [15] was 25 µg/mL (≈ 44.3 µM), the MBC [16] was > 25 µg/mL and the MIC [17] was 8 to 16 µg/mL (≈ 14.2 to 28.3 µM). The MBC [18] was 25 µg/mL (≈ 44.3 µM), the MBC [19] was 12.5 µg/mL (≈ 22.1 µM) and the MIC [20] was > 25 µg/mL. For the same compound, the MIC [21] was 6.25 µg/mL (≈ 11.1 µM), the MIC [4] was 3.13 µg/mL (≈ 5.54 µM) and the MBC [22] was > 25 µg/mL. For the same compound, the MBC [23] was 1.56 µg/mL (≈ 2.76 µM), the MBC [24] was > 25 µg/mL and the MBC [25] was > 25 µg/mL. The MBC [26] was 25 µg/mL (≈ 44.3 µM), the MIC [27] was > 25 µg/mL and the MIC [28] was > 25 µg/mL. The MIC [29] was 0.4 µg/mL (≈ 0.708 µM), the MBC [30] was 6.25 µg/mL (≈ 11.1 µM) and the MIC [31] was 12.5 µg/mL (≈ 22.1 µM). The inhibition [32] was “Active”, the MIC [33] was > 25 µg/mL and the MBC [34] was > 25 µg/mL. It also gave an MIC [35] of 12.5 µg/mL (≈ 22.1 µM), an MIC [36] of 4.69 µg/mL (≈ 8.3 µM) and an MIC [37] of 12.5 µg/mL (≈ 22.1 µM). The MIC [38] was > 25 µg/mL and the MBC [6] was 6.25 µg/mL (≈ 11.1 µM).
